Source: ChEMBL document CHEMBL2169781, “Discovery and biological evaluation of a novel class of dual microsomal prostaglandin E2 synthase-1/5-lipoxygenase inhibitors based on 2-[(4,6-diphenethoxypyrimidin-2-yl)thio]hexanoic acid” (J Med Chem, 2011)

How the values were obtained:
[1] = biological target: T1, Polyunsaturated fatty acid 5-lipoxygenase (Homo sapiens, UniProt P09917); test: Inhibition of human recombinant 5-lipoxygenase-mediated product formation from arachidonic acid after 5 to 10 mins by HPLC analysis
T1 sequence (P09917 whole entry): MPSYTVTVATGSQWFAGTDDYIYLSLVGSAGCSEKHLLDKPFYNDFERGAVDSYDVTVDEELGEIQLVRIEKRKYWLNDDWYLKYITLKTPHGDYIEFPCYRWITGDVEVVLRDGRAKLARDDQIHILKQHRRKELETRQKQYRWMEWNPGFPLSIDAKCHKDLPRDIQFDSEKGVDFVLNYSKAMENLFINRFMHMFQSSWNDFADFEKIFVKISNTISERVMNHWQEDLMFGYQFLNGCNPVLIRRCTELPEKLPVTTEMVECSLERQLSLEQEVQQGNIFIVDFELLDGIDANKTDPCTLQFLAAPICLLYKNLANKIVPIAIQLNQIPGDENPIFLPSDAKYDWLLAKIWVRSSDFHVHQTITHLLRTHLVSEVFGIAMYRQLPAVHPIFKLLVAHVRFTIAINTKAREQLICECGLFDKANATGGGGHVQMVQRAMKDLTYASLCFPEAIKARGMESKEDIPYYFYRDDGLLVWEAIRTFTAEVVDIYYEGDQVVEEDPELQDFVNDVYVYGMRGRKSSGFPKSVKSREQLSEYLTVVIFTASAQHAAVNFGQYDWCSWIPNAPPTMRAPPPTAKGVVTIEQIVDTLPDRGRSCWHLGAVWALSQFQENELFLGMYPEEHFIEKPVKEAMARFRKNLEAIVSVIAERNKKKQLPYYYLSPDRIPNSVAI
How it was run: (§1)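 Human 5-LO expressed in E. coli BL21 (pT3-5LO) at 37 °C, purified and used at once. Enzyme (0.5 μg/mL in PBS/EDTA with 1 mM ATP) preincubated with compound 5–10 min at 4 °C, prewarmed 30 s at 37 °C, started with 2 mM CaCl₂ + 20 μM AA (±1 μM 13(S)-HpODE), 10 min at 37 °C, stopped with cold methanol, products by HPLC.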

Prostaglandin E synthase = biological target: T2, Prostaglandin E synthase (Homo sapiens, UniProt O14684); test: Inhibition of mPGES-1 in human IL-1beta-stimulated A549 cell microsomes assessed as reduction of PGE2 formation from PGH2 after 15 mins by RP-HPLC analysis; set-up: species or system Microsome
T2 sequence (O14684 whole entry): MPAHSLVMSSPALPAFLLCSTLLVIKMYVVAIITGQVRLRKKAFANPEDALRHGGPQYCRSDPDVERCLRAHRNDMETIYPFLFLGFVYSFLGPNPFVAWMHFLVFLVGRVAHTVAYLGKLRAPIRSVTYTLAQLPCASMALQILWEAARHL
How it was run: (§2)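 A549 cells in DMEM with 2% FCS for 16 h, induced with IL-1β (1 ng/mL) for 72 h, homogenized. Microsomal pellet (174 000 × g) diluted in 0.1 M potassium phosphate pH 7.4 with 2.5 mM glutathione, given compound or DMSO for 15 min. PGH₂ added (20 μM final), 1 min at 4 °C, stopped with FeCl₂/citric acid. PGE₂ by SPE and RP-HPLC (UV 195 nm), 11β-PGE₂ internal standard. Tested up to 10 μM; IC₅₀ reported only above 50% inhibition at 10 μM.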

[2] = biological target: T1, Polyunsaturated fatty acid 5-lipoxygenase; test: Inhibition of 5-lipoxygenase-mediated 5(S)-H(p)ETE formation in fMLP-stimulated human PMNL incubated 10 mins prior to fMLP challenge
[3] = biological target: T1, Polyunsaturated fatty acid 5-lipoxygenase; test: Inhibition of 5-lipoxygenase-mediated 5(S)-H(p)ETE formation in A23187-stimulated human PMNL incubated 10 mins prior to A23187 challenge
[4] = biological target: T3, Polyunsaturated fatty acid 5-lipoxygenase (Homo sapiens) (UniProt P09917); test: Inhibition of human recombinant 5-lipoxygenase-mediated product formation from arachidonic acid assessed as remaining activity at 10 uM after 5 to 10 mins by HPLC analysis; how it was run: as §1
T3 sequence (whole entry): T1 sequence (P09917 whole entry)

[5] = biological target: Prostaglandin G/H synthase 2 (Homo sapiens) (UniProt P35354); test: Inhibition of human recombinant COX-2 mediated formation of 12-HHT from arachidonic acid assessed as remaining activity at 10 uM after 5 mins by HPLC analysis
[6] = Cytotoxicity in human polymorphonuclear leukocytes assessed as cell viability at 10 uM after 30 mins by MTT assay
[7] = biological target: Prostaglandin G/H synthase 1 (Ovis aries) (UniProt P05979); test: Inhibition of ovine COX-1 mediated formation of 12-HHT from arachidonic acid assessed as remaining activity at 10 uM after 5 mins by HPLC analysis
[8] = biological target: T4, Prostaglandin E synthase (Homo sapiens) (UniProt O14684); test: Inhibition of mPGES-1 in human IL-1beta-stimulated A549 cell microsomes assessed as residual activity by measuring reduction of PGE2 formation from PGH2 at 10 uM after 15 mins by RP-HPLC analysis; settings: Microsome; how it was run: as §2
T4 sequence (whole entry): T2 sequence (O14684 whole entry)

[9] = biological target: T3, Polyunsaturated fatty acid 5-lipoxygenase (Homo sapiens); test: Selectivity ratio of IC50 for human recombinant 5-lipoxygenase in cell-free system to IC50 for 5-lipoxygenase-mediated 5(S)-H(p)ETE formation in A23187-stimulated PMNL

Row | Compound | IC50 [1] | IC50 (Prostaglandin E synthase) | IC50 [2] | IC50 [3] | Activity [4] | Activity [5] | Activity [7] | Activity [8] | Ratio IC50 [9] | Activity [6]
1 | O=C(O)C(Sc1nc(OCCc2ccccc2)cc(OCCc2ccccc2)n1)c1ccccc1 (stereo not drawn) | 4900 nM | 1200 nM | 800 nM |  |  |  |  |  |  | 
2 | CCCC/C(=C\c1cc(OCCC2CCCCC2)ccc1OCCC1CCCCC1)C(=O)O | > 10000 nM | 3400 nM |  | 800 nM | 73% | 123% | 76.4% |  |  | Non-toxic
3 | CCCCC(Cc1cc(OCCc2ccccc2)ccc1OCCc1ccccc1)C(=O)O (stereo not drawn) | > 10000 nM | 2400 nM | 900 nM |  | 65.5% | 66.5% | 63.8% |  |  | Non-toxic
4 | CCCCC(Sc1nc(OCc2ccccc2)cc(OCc2ccccc2)n1)C(=O)O (stereo not drawn) | 5000 nM | 3800 nM | 1800 nM |  |  |  |  |  |  | 
5 | CCCC/C(=C\c1cc(OCc2ccc(C(F)(F)F)cc2)ccc1OCc1ccc(C(F)(F)F)cc1)C(=O)O | 4400 nM | > 10000 nM |  | 200 nM |  | 102% | 82.6% | 55.1% |  | Non-toxic
6 | O=C(O)CSc1nc(OCCc2ccccc2)cc(OCCc2ccccc2)n1 | > 10000 nM | > 10000 nM |  | 7600 nM | 57% |  |  |  |  | 
7 | CCCCC(Cc1ccc(OCCc2ccccc2)c(OCCc2ccccc2)c1)C(=O)O (stereo not drawn) | > 10000 nM | 2700 nM |  | 6000 nM | 54% | 86.4% | 95.8% |  |  | Non-toxic
8 | CCCC/C(=C\c1cc(OCCc2ccc(C(F)(F)F)cc2)ccc1OCCc1ccc(C(F)(F)F)cc1)C(=O)O | > 10000 nM | 3500 nM |  | 300 nM | 55.6% | 102% | 81% |  | > 20 | Non-toxic
9 | CCC(Sc1nc(OCCc2ccccc2)cc(OCCc2ccccc2)n1)C(=O)O (stereo not drawn) | 9000 nM | 7300 nM | 2800 nM |  |  |  |  |  |  | 
10 | CCCCC(Sc1nc(OCCc2ccc(C(F)(F)F)cc2)cc(OCCc2ccc(C(F)(F)F)cc2)n1)C(=O)O (stereo not drawn) | 2200 nM | 1900 nM |  | 500 nM |  |  |  |  |  | 
11 | CCCCC(Oc1cc(OCCc2ccccc2)cc(OCCc2ccccc2)c1)C(=O)O (stereo not drawn) | > 10000 nM | 3400 nM |  | 600 nM |  | 92.5% | 71.6% |  | > 20 | Non-toxic
12 | CCCCC(Cc1ccc(OCCc2ccccc2)cc1OCCc1ccccc1)C(=O)O (stereo not drawn) | > 10000 nM | > 10000 nM | > 10000 nM |  | 85.6% | 110% | 99.1% | 90.1% |  | Non-toxic
13 | CCCCC(Cc1cc(OCCc2ccccc2)cc(OCCc2ccccc2)c1)C(=O)O (stereo not drawn) | > 10000 nM | 2400 nM |  | 4700 nM | 80.3% | 78.4% | 78.7% |  |  | Non-toxic
14 | CCCC/C(=C\c1cc(OCCc2ccccc2)cc(OCCc2ccccc2)c1)C(=O)O | > 10000 nM | 2800 nM |  | 700 nM | 62.7% | 81.4% | 81.4% |  |  | Non-toxic
15 | CCCC/C(=C\c1cc(OCCc2ccccc2)ccc1OCCc1ccccc1)C(=O)O | > 10000 nM | 1500 nM | 900 nM |  | 78.2% | 94.4% | 68% |  |  | Non-toxic
16 | CCCC/C(=C\c1cccc(OCCc2ccccc2)c1OCCc1ccccc1)C(=O)O | > 10000 nM | 1100 nM | 800 nM |  | 91.3% | 113% | 86.8% |  |  | Non-toxic
17 | CCCCC(Sc1cc(OCCc2ccccc2)cc(OCCc2ccccc2)c1)C(=O)O (stereo not drawn) | 7200 nM | 4600 nM |  | 800 nM |  | 110% | 71.3% |  |  | Non-toxic
18 | CCCCC(Cc1cccc(OCCc2ccccc2)c1OCCc1ccccc1)C(=O)O (stereo not drawn) | 4900 nM | 3900 nM |  | 2100 nM |  | 89.6% | 66.1% |  |  | Non-toxic
19 | CCCCC(Sc1nc(OCCc2ccc(OC(F)(F)F)cc2)cc(OCCc2ccc(OC(F)(F)F)cc2)n1)C(=O)O (stereo not drawn) | > 10000 nM | > 10000 nM |  | 500 nM | 56.4% |  |  | 88.3% | > 20 | 

More lines, main results first:

Row | IC50 [1] | IC50 (Prostaglandin E synthase) | IC50 [2] | IC50 [3] | Activity [4] | Activity [5] | Activity [7] | Activity [8] | Ratio IC50 [9] | Compound | Activity [6]
20 | 2200 nM | 900 nM |  | 700 nM |  |  |  |  |  | CCCCC(Sc1nc(OCCCCc2ccccc2)cc(OCCCCc2ccccc2)n1)C(=O)O (stereo not drawn) | 
21 | 9000 nM | 2400 nM |  | 800 nM |  |  |  |  |  | CCCCC(Sc1nc(OCCC2CCCCC2)cc(OCCC2CCCCC2)n1)C(=O)O (stereo not drawn) | 
22 | 6800 nM | > 10000 nM |  | 1200 nM |  |  |  | 54.5% |  | CCCCC(Sc1nc(OCCC(C)C)cc(OCCC(C)C)n1)C(=O)O (stereo not drawn) | 
23 | 2700 nM | 2200 nM |  | 900 nM |  |  |  |  |  | CCCCC(Sc1nc(OCCCc2ccccc2)cc(OCCCc2ccccc2)n1)C(=O)O (stereo not drawn) | 
24 | 9300 nM | 9600 nM |  | 1200 nM |  |  |  |  |  | CCCCC(Sc1nc(OCCC2CC2)cc(OCCC2CC2)n1)C(=O)O (stereo not drawn) | 
25 | 3100 nM | 900 nM |  | 500 nM |  |  |  |  |  | CCCCC(Sc1nc(OCCc2ccc(C)cc2)cc(OCCc2ccc(C)cc2)n1)C(=O)O (stereo not drawn) | 
26 | 6600 nM | 5900 nM |  | 700 nM |  |  |  |  |  | CCCCC(Sc1nc(OCCc2ccc(C#N)cc2)cc(OCCc2ccc(C#N)cc2)n1)C(=O)O (stereo not drawn) | 
27 | 9300 nM | 6500 nM |  | 600 nM |  |  |  |  |  | CCCCC(Sc1nc(OCCc2ccsc2)cc(OCCc2ccsc2)n1)C(=O)O (stereo not drawn) | 
28 | 7000 nM | > 10000 nM |  | 300 nM |  |  |  | 63.7% | > 20 | CCCCC(Sc1nc(OCCc2ccc(OC)cc2)cc(OCCc2ccc(OC)cc2)n1)C(=O)O (stereo not drawn) | 
29 | 4700 nM | 1200 nM |  | 600 nM |  |  |  |  |  | CCCCC(Sc1nc(OCCc2ccccc2)cc(OCCc2ccccc2)n1)C(=O)O (stereo not drawn) | 
30 | > 10000 nM | > 10000 nM |  | 2400 nM | 53.8% |  |  | 62.4% |  | CCCCC(Sc1nc(OCCC2CCCCCC2)cc(OCCC2CCCCCC2)n1)C(=O)O (stereo not drawn) | 
31 | 2800 nM | 3700 nM |  | 500 nM |  |  |  |  |  | CCCCC(Sc1nc(OCCc2ccc([N+](=O)[O-])cc2)cc(OCCc2ccc([N+](=O)[O-])cc2)n1)C(=O)O (stereo not drawn) | 
32 | 6800 nM | > 10000 nM |  | 4000 nM |  |  |  | 90% |  | CCCCC(Sc1nc(OCCC2CCCC2)cc(OCCC2CCCC2)n1)C(=O)O (stereo not drawn) | 
